Activity calls are given as the source filed them. No cut-off for these calls is given here.
What was measured:
OVCAR-4 [1] = test: Cytotoxicity against human OVCAR4 cells assessed as cell growth at 10 uM after 48 hrs by SRB assay; type: functional; conditions: OVCAR-4, 48 h, read-out: Activity
Procedure, shortened: (§1)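 NCI primary single-dose screen at 10^-5 M against the full panel of about 60 human tumor cell lines. Cells were in RPMI-1640 with 5% fetal calf serum and 2 mM L-glutamine and preincubated 24 h. Compound was given in DMSO with 48 h exposure. Growth was estimated by sulforhodamine B protein assay.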

SN12C = test: Cytotoxicity against human SN12C cells after 48 hrs by SRB assay; type: functional
Procedure, shortened: (§2)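 NCI 60-cell-line five-dose screen. Cells were grown in 1640 medium with 5% fetal calf serum and 2 mM L-glutamine, with inoculum density set by cell line, and pre-incubated 24 h. Compound in DMSO was added at 10^-4 to 10^-8 M (10-fold steps) with 48 h continuous exposure. Growth was read by SRB protein assay, and GI50, TGI and LC50 were derived from dose-response.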

MDA-MB-468 = test: Cytotoxicity against human MDA-MB-468 cells assessed as cell growth at 10 uM after 48 hrs by SRB assay; type: functional; conditions: MDA-MB-468, 48 h, read-out: Activity; procedure, shortened: as §1
PC-3 = test: Cytotoxicity against human PC3 cells assessed as cell growth at 10 uM after 48 hrs by SRB assay; type: functional; conditions: PC-3, 48 h, read-out: Activity; procedure, shortened: as §1
786-0 = test: Cytotoxicity against human 786-0 cells assessed as cell growth at 10 uM after 48 hrs by SRB assay; type: functional; conditions: 786-0, 48 h, read-out: Activity
Procedure, shortened: (§3)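 NCI primary single-dose screen at 10^-5 M against the ~60 human tumour cell line panel. Cells grown in RPMI-1640 with 5% fetal calf serum and 2 mM L-glutamine and pre-incubated 24 h before compound addition. Compound added from DMSO solution with 48 h exposure. Growth read by sulforhodamine B protein staining.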

RPMI-8226 = test: Cytotoxicity against human RPMI8226 cells after 48 hrs by SRB assay; type: functional; conditions: RPMI-8226, 48 h
Procedure, shortened: (§4)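 NCI five-dose screen on the ~60-line human tumor panel. Cells grown in RPMI-1640 with 5% fetal calf serum and 2 mM L-glutamine, seeded at line-dependent density and preincubated 24 h. Compound added from DMSO at 10-fold dilutions from 10^-4 to 10^-8 M, continuous exposure 48 h. Growth read by sulforhodamine B protein stain. GI50, TGI and LC50 derived per line.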

HOP-92 = test: Cytotoxicity against human HOP92 cells assessed as cell growth at 10 uM after 48 hrs by SRB assay; type: functional; conditions: HOP-92, 48 h, read-out: Activity; procedure, shortened: as §3
NCI-H23 = test: Cytotoxicity against human NCI-H23 cells assessed as cell growth at 10 uM after 48 hrs by SRB assay; type: functional; conditions: NCI-H23, 48 h, read-out: Activity; procedure, shortened: as §1
HCT-116 = test: Cytotoxicity against human HCT116 cells after 48 hrs by SRB assay; type: functional; conditions: HCT-116, 48 h
Procedure, shortened: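 NCI ~60-line panel in RPMI-1640 with 5% fetal calf serum and 2 mM L-glutamine, pre-incubated 24 h. Compound in DMSO tested at five 10-fold concentrations (10^-4 to 10^-8 M) with 48 h continuous exposure. Growth measured by sulforhodamine B protein assay. GI50 (50% net growth inhibition), TGI (total inhibition) and LC50 (50% net cell death) derived from dose-response.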

SNB-19 = test: Cytotoxicity against human SNB19 cells assessed as cell growth at 10 uM after 48 hrs by SRB assay; type: functional; conditions: SNB-19, 48 h, read-out: Activity
Procedure, shortened: (§5)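 NCI primary one-dose screen at 10^-5 M against the full panel of about 60 human tumour cell lines, run to the NCI Drug Evaluation Branch protocol.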

HL-60(TB) = test: Cytotoxicity against human HL-60(TB) cells after 48 hrs by SRB assay; type: functional; conditions: HL-60, 48 h
Procedure, shortened: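 NCI 60-cell-line screen, five-dose assay: cells in RPMI1640 (printed "PMI1640") with 5% fetal calf serum and 2 mM L-glutamine, pre-incubated 24 h before compound addition. Compound in DMSO at 10-4, 10-5, 10-6, 10^-7 and 10^-8 M; continuous 48 h exposure. Growth estimated by sulforhodamine B protein assay; log GI50, TGI and LC50 derived from dose-response.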

OVCAR-4 [2] = test: Cytotoxicity against human OVCAR4 cells after 48 hrs by SRB assay; type: functional; conditions: OVCAR-4, 48 h; procedure, shortened: as §4
HOP-62 = test: Cytotoxicity against human HOP62 cells assessed as cell growth at 10 uM after 48 hrs by SRB assay; type: functional; conditions: HOP-62, 48 h, read-out: Activity; procedure, shortened: as §3
T47D = test: Cytotoxicity against human T47D cells assessed as cell growth at 10 uM after 48 hrs by SRB assay; type: functional; conditions: read-out: Activity; procedure, shortened: as §5
[3] = Toxicity in ip dosed athymic nude mouse assessed as lethality after 2 weeks; type: organism-based; conditions: in vivo
Procedure, shortened: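 Maximum tolerated dose determination in athymic nude mice. Single ip injection of 400, 200 or 100 mg/kg, one mouse per dose. Compound solubilized in DMSO. Feed and water ad libitum. Mice observed 2 weeks for body weight loss, lethality and other toxicity signs; sacrificed if weight loss exceeds 20%.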

SR = test: Cytotoxicity against human SR cells after 48 hrs by SRB assay; type: functional; procedure, shortened: as §2
UO-31 = test: Cytotoxicity against human UO31 cells after 48 hrs by SRB assay; type: functional; conditions: UO-31, 48 h; procedure, shortened: as §2
TK-10 = test: Cytotoxicity against human TK10 cells assessed as cell growth at 10 uM after 48 hrs by SRB assay; type: functional; conditions: TK-10, 48 h, read-out: Activity; procedure, shortened: as §5
MOLT-4 = test: Cytotoxicity against human MOLT4 cells assessed as cell growth at 10 uM after 48 hrs by SRB assay; type: functional; conditions: MOLT-4, 48 h, read-out: Activity; procedure, shortened: as §1
COLO 205 = test: Antitumor activity against human COLO205 cells implanted in mouse dosed qd for 4 days by formazan dye-based hollow fiber assay; type: functional, organism-based
Procedure, shortened: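 Cells grown inside polyvinylidene fluoride hollow fibers; each line implanted into both intraperitoneal and subcutaneous compartments in mice. Compound given ip at two doses on a QD x 4 schedule. Fibers then recovered and viable cell mass measured by formazan dye conversion. Scored 2 per dose giving ≥50% reduction in viable cell mass (%T/C 50).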

IGROV-1 = test: Cytotoxicity against human IGROV1 cells assessed as cell growth at 10 uM after 48 hrs by SRB assay; type: functional; conditions: IGROV-1, 48 h, read-out: Activity; procedure, shortened: as §3

## CCc1ccc(-c2ccc(=O)n(-c3ccc(S(N)(=O)=O)cc3)n2)cc1
OVCAR-4 [1]
  growth at 10 µM: 74.5%
SN12C
  LC50: > 100 µM
SN12C; read-out: GI50
  GI50: 5.84 µM
SN12C; read-out: pGI50 (converted)
  GI50: 5.89 µM
SN12C; read-out: pTGI
  TGI: > 100 µM
MDA-MB-468
  growth at 10 µM: 7.89%
PC-3
  growth at 10 µM: 35%
786-0
  growth at 10 µM: 50%
RPMI-8226
  LC50: > 100 µM
RPMI-8226; read-out: GI50
  GI50: 0.479 µM
RPMI-8226; read-out: pGI50 (converted)
  GI50: 0.479 µM
RPMI-8226; read-out: pTGI (converted)
  TGI: 8.51 µM
HOP-92
  growth at 10 µM: 65.8%
NCI-H23
  growth at 10 µM: 59.9%
HCT-116
  LC50 (concentration causing 50% net cell death): > 100 µM
HCT-116; read-out: GI50
  GI50: 0.535 µM
HCT-116; read-out: pGI50 (converted)
  GI50: 0.537 µM
HCT-116; read-out: pTGI (converted)
  TGI: 19.1 µM
SNB-19
  growth at 10 µM: 57.6%
HL-60(TB)
  LC50: > 100 µM
HL-60(TB); read-out: GI50
  GI50: 0.376 µM
HL-60(TB); read-out: pGI50 (converted)
  GI50: 0.38 µM
HL-60(TB); read-out: pTGI (converted)
  TGI: 3.02 µM
OVCAR-4 [2]
  LC50: > 100 µM
OVCAR-4 [2]; read-out: GI50
  GI50: > 100 µM
OVCAR-4 [2]; read-out: pGI50 (converted)
  GI50: > 100 µM
OVCAR-4 [2]; read-out: pTGI
  TGI: > 100 µM
HOP-62
  growth at 10 µM: 59.9%
T47D
  growth at 10 µM: 33.4%
[3]
  MTD at 336 h: 400 mg/kg
SR
  LC50: > 100 µM
SR; read-out: GI50
  GI50: 0.0887 µM
SR; read-out: pGI50 (converted)
  GI50: 0.0891 µM
SR; read-out: pTGI (converted)
  TGI: 0.49 µM
UO-31
  LC50: > 100 µM
UO-31; read-out: GI50
  GI50: > 100 µM
UO-31; read-out: pGI50 (converted)
  GI50: > 100 µM
UO-31; read-out: pTGI
  TGI: > 100 µM
TK-10
  growth at 10 µM: 76.8%
MOLT-4
  growth at 10 µM: 16%
COLO 205
  Activity: inactive
IGROV-1
  growth at 10 µM: -5.72%
